Experimental data published in ChEMBL document CHEMBL4706579, “Novel quinazolinone inhibitors of the Pseudomonas aeruginosa quorum sensing transcriptional regulator PqsR” (Eur J Med Chem, 2020).
pIC50: −log10 of the molar value. Activity calls are given as the source filed them. The calls are words filed in the database; no cut-off is given here.

Experiments:
[1] = target: T1, Transcriptional regulator MvfR (Pseudomonas aeruginosa PA14) (UniProt A0A072ZLE6); assay: Inhibition of PqsR in Pseudomonas aeruginosa PAO1 L harboring mCTX:PpqsA-lux fusion protein assessed as remaining enzyme activity at 10 uM and measured every 30 mins for 24 hrs by spot test relative to control
T1 sequence (whole entry): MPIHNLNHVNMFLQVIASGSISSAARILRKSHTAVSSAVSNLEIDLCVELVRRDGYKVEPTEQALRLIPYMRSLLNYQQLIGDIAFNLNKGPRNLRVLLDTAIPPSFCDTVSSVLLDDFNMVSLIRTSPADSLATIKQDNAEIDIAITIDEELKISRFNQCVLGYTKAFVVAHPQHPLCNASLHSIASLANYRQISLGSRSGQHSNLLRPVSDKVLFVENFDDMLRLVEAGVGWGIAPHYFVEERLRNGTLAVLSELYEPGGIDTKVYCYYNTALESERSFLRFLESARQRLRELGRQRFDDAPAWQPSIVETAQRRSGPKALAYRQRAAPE
Method in brief: (§1)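 Chromosomal mCTX:PpqsA-lux reporter strain in LB, overnight culture (OD600 2.0–3.0) diluted to OD600 0.02 and mixed 1:1 with compound, final 10 μM, at least triplicate wells. Run at 37 °C for 24 h, with OD600 and luminescence read every 30 min. Luminescence/OD600 taken at the luminescence peak (8–9 h) and normalised to the 0.1% DMSO control (100%).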

[2] = target: T1, Transcriptional regulator MvfR (Pseudomonas aeruginosa PA14); assay: Inhibition of PqsR in Pseudomonas aeruginosa PA14 harboring mCTX:PpqsA-lux fusion assessed as remaining activity at 10 uM incubated for 24 hrs by spot test relative to control; method in brief: as §1
[3] = target: T2, Transcriptional regulator MvfR (Pseudomonas aeruginosa PA14, UniProt A0A072ZLE6); assay: Inhibition of PqsR in Pseudomonas aeruginosa PAO1 L harboring mCTX:PpqsA-lux fusion protein measured every 30 mins for 24 hrs by luminescence reporter gene assay
T2 sequence (A0A072ZLE6 whole entry): T1 sequence (whole entry)
Method in brief: (§2)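 Chromosomal mCTX:PpqsA-lux reporter strain grown overnight to OD600 2.0–3.0, diluted in LB to OD600 0.02 and mixed 1:1 with compound in LB. Ten […] serial concentrations, final 31.6 μM to 1 nM, in triplicate. Run at 37 °C for 24 h with OD600 and luminescence read every 30 min. IC50 from log concentration vs RLU/OD600 at the luminescence peak (8–9 h).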

[4] = target: T2, Transcriptional regulator MvfR; assay: Inhibition of PqsR in Pseudomonas aeruginosa PA14 harboring mCTX:PpqsA-lux fusion protein measured every 30 mins for 24 hrs by luminescence reporter gene assay; method in brief: as §2
Pseudomonas aeruginosa = assay: Bactericidal activity against Pseudomonas aeruginosa PAO1 L assessed as inhibition of bacterial growth; type: functional, organism-based
[5] = target: T1, Transcriptional regulator MvfR (Pseudomonas aeruginosa PA14); assay: Inhibition of PqsR in Pseudomonas aeruginosa PAO1 L harboring mCTX:PpqsA-lux fusion at 10 uM and measured every 30 mins for 24 hrs by spot test; method in brief: as §1
A549 = assay: Cytotoxicity against human A549 cells assessed as reduction in cell viability at 0.1 to 100 uM after 16 hrs by Alamar blue assay; type: cell-based; conditions: a549, 16 h, dose 0.1-100 µM
Method in brief: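 A549 lung epithelial cells kept in DMEM with 10% FBS and 1% penicillin-streptomycin at 37 °C, 5% CO2. Trypsinised at 80% confluence, resuspended in DMEM-F12, seeded at 10,000 cells/well, left 16 h. Compound added (0.1–100 μM), 16 h further incubation. Alamar blue for 5 h, fluorescence ex 510/em 590 nm, normalised to untreated cells.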

[6] = Solubility of the compound in test buffer at >100 uM; type: physicochemical
[7] = target: T1, Transcriptional regulator MvfR (Pseudomonas aeruginosa PA14); assay: Inhibition of Pseudomonas aeruginosa PAO1-L PqsR assessed as reduction in pyocyanin production by measuring pyocyanin level at 3 times IC50 incubated for 16 hrs; set-up: scale not given: the % may be the effect or the level left
[8] = tested on: Pseudomonas aeruginosa PA14 PqsR; assay: Therapeutic index, ratio of cytotoxicity against human A549 cells to IC50 for inhibition of Pseudomonas aeruginosa PA14 PqsR; type: toxicity, cell-based; conditions: read-out: TI

SMILES	Activity [1] [%]	Activity [2] [%]	pIC50 [3]	pIC50 [4]	Activity (Pseudomonas aeruginosa)	also measured
N#CCc1nc(Cn2cnc3ccc(Cl)cc3c2=O)cs1	104	> 50	–	–	–	–
O=c1c2cc(Cl)ccc2ncn1Cc1csc(-c2ccco2)n1	–	–	5.88	5.88	inactive	–
CC(C)c1ncc(Cn2cnc3ccc(Cl)cc3c2=O)s1	65	> 50	–	–	–	–
CCc1nc(Cn2cnc3ccc(Cl)cc3c2=O)cs1	79	> 50	–	–	–	–
CC(C)(C)c1nc(Cn2cnc3ccc(Cl)cc3c2=O)cs1	–	–	6.40	6.19	inactive	–
CCCC(C)c1nc(Cn2cnc3ccc(Cl)cc3c2=O)cs1 (configuration not stated)	–	–	5.95	6.19	inactive	–
O=c1c2cc(Cl)ccc2ncn1Cc1csc(-c2ccccc2)n1	–	–	6.61	6.91	inactive	–
O=c1c2cc(Cl)ccc2ncn1Cc1csc(C(F)(F)F)n1	52	> 50	–	–	–	–
COCCNc1nc(Cn2cnc3ccc(Cl)cc3c2=O)cs1	85	> 50	–	–	–	–
CCC(C)Cc1nc(Cn2cnc3ccc(Cl)cc3c2=O)cs1 (configuration not stated)	–	–	5.80	6.19	inactive	–
CC(C)CCc1nc(Cn2cnc3ccc(Cl)cc3c2=O)cs1	–	–	5.87	6.17	inactive	–
CCCCc1nc(Cn2cnc3ccc(Cl)cc3c2=O)cs1	–	–	5.81	5.76	inactive	–
Cc1nc(Cn2cnc3ccc(Cl)cc3c2=O)cs1	83	> 50	–	–	–	–
O=c1c2cc(Cl)ccc2ncn1Cc1cnc(Cl)s1	95	> 50	–	–	–	–
O=c1c2cc(Cl)ccc2ncn1Cc1csc(/C=C/c2ccco2)n1	–	–	5.69	5.54	inactive	–
CN(CCO)c1ncc(Cn2cnc3ccc(Cl)cc3c2=O)s1	101	> 50	–	–	–	–

SMILES	Activity [1] [%]	Activity [2] [%]	pIC50 [3]	pIC50 [4]	Activity (Pseudomonas aeruginosa)	also measured
CCCCNc1nc(Cn2cnc3ccc(Cl)cc3c2=O)cs1	–	> 50	5.45	–	inactive	–
CC1CCN(c2ncc(Cn3cnc4ccc(Cl)cc4c3=O)s2)CC1	72	> 50	–	–	–	–
O=c1c2cc(Cl)ccc2ncn1Cc1cnc(NC2CCCCC2)s1	83	> 50	–	–	–	–
CC(C)c1noc(Cn2cnc3ccc(Cl)cc3c2=O)n1	–	–	–	–	–	inhibition [5]: inactive
O=c1c2cc(Cl)ccc2ncn1Cc1csc(-c2ccc([N+](=O)[O-])cc2)n1	89	> 50	–	–	–	–
CC(C)(C)c1nc(Cn2cnc3cc(Cl)ccc3c2=O)cs1	–	> 50	5.53	–	inactive	–
NC(N)=Nc1nc(Cn2cnc3ccc(Cl)cc3c2=O)cs1	108	> 50	–	–	–	–
CCCCCc1nc(Cn2cnc3cc(Cl)ccc3c2=O)cs1	106	> 50	–	–	–	–
CCCCCc1nc(Cn2cnc3ccc(Cl)cc3c2=O)cs1	–	–	6.50	6.47	inactive	Activity (A549): Non-Toxic; solubility [6]: Insoluble; Activity [7]: 23%; selectivity ratio [8]: > 292
CC(C)Cc1nc(Cn2cnc3ccc(Cl)cc3c2=O)cs1	–	–	5.92	5.88	inactive	–
CCCCCCc1nc(Cn2cnc3ccc(Cl)cc3c2=O)cs1	–	–	6.53	6.58	inactive	Activity (A549): Non-Toxic; solubility [6]: Insoluble; Activity [7]: 36%; selectivity ratio [8]: > 377
CCCCNc1ncc(Cn2cnc3ccc(Cl)cc3c2=O)s1	67	> 50	–	–	–	–
CC(C)c1nc(Cn2cnc3ccc(Cl)cc3c2=O)cs1	–	–	5.98	5.80	inactive	–
CC(C)c1nc(Cn2cnc3cc(F)ccc3c2=O)cs1	–	–	4.88	–	–	–
COCCNc1ncc(Cn2cnc3ccc(Cl)cc3c2=O)s1	85	> 50	–	–	–	–
